Each block holds one compound with its values, some of them ahead of it. Calls of active or inactive are those of the source. No cut-off for these calls is given here.
Key:
[1] = Elimination half life in C57BL/6J mouse plasma at 10 mg/kg, po administered once a day for 4 consecutive days by mass spectrometry based UHPLC analysis; format: ADME, organism-based; conditions: time 4 day, read-out: beta t1/2 (converted)
Summary of the method: (§1)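 Female C57BL/6J mice given 10 mg/kg p.o. in 20% Captisol once daily for 4 consecutive days. Plasma and brain sampled after the final dose on day 4, n = 3 per time point.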

[2] = tested on: Mus musculus; experiment: In vivo inhibition of PI3Kalpha in C57BL/6J mouse assessed as increase in plasma glucose concentration at 10 mg/kg, po measured after 8 hrs by glucoseoxidase-peroxide coupled colorimetric assay; format: functional, organism-based
[3] = tested on: Mus musculus; experiment: In vivo inhibition of mTORC1 signalling in C57BL/6J mouse assessed as reduction in RPS6 phosphorylation at S235/236 residue in cortex at 10 mg/kg, po incubated for 30 mins by Western blot analysis; format: functional, organism-based
[4] = Elimination half life in C57BL/6J mouse plasma at 10 mg/kg, po administered as single dose by mass spectrometry based UHPLC analysis; format: ADME, organism-based; conditions: read-out: beta t1/2 (converted)
Summary of the method: (§2)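 Female C57BL/6J mice, one oral dose of 10 mg/kg in 20% Captisol; plasma and brain levels over time, n = 3 per time point (mean).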

[5] = Clearance in C57BL/6J mouse plasma at 10 mg/kg, po administered as single dose by mass spectrometry based UHPLC analysis; format: ADME, organism-based; summary of the method: as §2
[6] = Tmax in C57BL/6J mouse plasma at 10 mg/kg, po administered once a day for 4 consecutive days by mass spectrometry based UHPLC analysis; format: ADME, organism-based; conditions: time 4 day
Summary of the method: (§3)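 Female C57BL/6J mice dosed orally at 10 mg/kg in 20% Captisol, either once or once daily for 4 days with sampling after the last dose on day 4. Plasma and brain concentrations followed over time. Tmax taken from at least 3 time points.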

[7] = tested on: Mus musculus; experiment: In vivo inhibition of PI3Kalpha C57BL/6J mouse assessed as increase in plasma insulin concentration at 10 mg/kg, po measured after 8 hrs by ELISA; format: functional, organism-based
[8] = Cmax in C57BL/6J mouse plasma at 10 mg/kg, po administered once a day for 4 consecutive days by mass spectrometry based UHPLC analysis; format: ADME, organism-based; set-up: route oral, dose 10 mg/kg, time 4 day; summary of the method: as §1
[9] = Cmax in C57BL/6J mouse brain at 10 mg/kg, po administered once a day for 4 consecutive days by mass spectrometry based UHPLC analysis; format: ADME, organism-based; set-up: route oral, dose 10 mg/kg, time 4 day; summary of the method: as §1
[10] = Cmax in C57BL/6J mouse plasma at 10 mg/kg, po administered as single dose by mass spectrometry based UHPLC analysis; format: ADME, organism-based; set-up: route oral, dose 10 mg/kg; summary of the method: as §2
[11] = Elimination half life in C57BL/6J mouse brain at 10 mg/kg, po administered once a day for 4 consecutive days by mass spectrometry based UHPLC analysis; format: ADME, organism-based; conditions: time 4 day, read-out: beta t1/2 (converted); summary of the method: as §1
[12] = AUC (0 to 8 hrs) in C57BL/6J mouse brain at 10 mg/kg, po administered as single dose by mass spectrometry based UHPLC analysis; format: ADME, organism-based; set-up: time < 8 hr, route oral, dose 10 mg/kg; summary of the method: as §2
[13] = AUC (0 to 8 hrs) in C57BL/6J mouse plasma at 10 mg/kg, po administered once a day for 4 consecutive days by mass spectrometry based UHPLC analysis; format: ADME, organism-based; set-up: route oral, time 4 day, dose 10 mg/kg; summary of the method: as §1
[14] = Cmax in C57BL/6J mouse brain at 10 mg/kg, po administered as single dose by mass spectrometry based UHPLC analysis; format: ADME, organism-based; set-up: route oral, dose 10 mg/kg; summary of the method: as §2
[15] = Tmax in C57BL/6J mouse plasma at 10 mg/kg, po administered as single dose by mass spectrometry based UHPLC analysis; format: ADME, organism-based; summary of the method: as §3
[16] = Tmax in C57BL/6J mouse brain at 10 mg/kg, po administered as single dose by mass spectrometry based UHPLC analysis; format: ADME, organism-based; summary of the method: as §3
[17] = Clearance in C57BL/6J mouse plasma at 10 mg/kg, po administered once a day for 4 consecutive days by mass spectrometry based UHPLC analysis; format: ADME, organism-based; conditions: time 4 day; summary of the method: as §1
[18] = Tmax in C57BL/6J mouse brain at 10 mg/kg, po administered once a day for 4 consecutive days by mass spectrometry based UHPLC analysis; format: ADME, organism-based; conditions: time 4 day; summary of the method: as §3
[19] = tested on: Mus musculus; experiment: Protection against Tsc1-GFAP knockout induced mortality in Balb/c mouse assessed as increase in survival rate at 10 mg/kg, po administered as single dose; format: functional, organism-based
[20] = Toxicity in Tsc1-GFAP knockout Balb/c mouse assessed as change in body weight at 10 mg/kg, po; format: organism-based; conditions: in vivo
Summary of the method: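 Tsc1GFAPCKO mice dosed orally from P21 at 10, 25, 50 mg/kg or 50 mg/kg bid. Body weight tracked during the survival study; mean ± SEM.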

[21] = AUC (0 to 8 hrs) in C57BL/6J mouse brain at 10 mg/kg, po administered once a day for 4 consecutive days by mass spectrometry based UHPLC analysis; format: ADME, organism-based; set-up: route oral, time 4 day, dose 10 mg/kg; summary of the method: as §1
[22] = AUC (0 to 8 hrs) in C57BL/6J mouse plasma at 10 mg/kg, po administered as single dose by mass spectrometry based UHPLC analysis; format: ADME, organism-based; set-up: time < 8 hr, route oral, dose 10 mg/kg; summary of the method: as §2
[23] = Toxicity in po dosed Balb/c nude mouse administered once daily for 14 days measured for 7 days starting from post last dose; format: organism-based; conditions: in vivo, time 21 day
Summary of the method: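 Nontumor-bearing female BALB/c nude mice dosed p.o. once daily for 14 days at 100, 150 or 200 mg/kg (n = 3 each), with vehicle of 20% Captisol in water (n = 1). Body weight change followed, with animals evaluated for 7 days after dosing to set the maximum tolerated dose.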

[24] = tested on: Mus musculus; experiment: Protection against Tsc1-GFAP knockout induced mortality in Balb/c mouse assessed as increase in survival rate at 100 mg/kg, po administered as single dose; format: functional, organism-based
[25] = Metabolic stability in CD1 mouse hepatocytes assessed as parent compound remaining at 5 uM incubated for 3 hrs by LC-MS analysis; format: ADME, cell-based, Hepatocyte; conditions: read-out: Stabilty
Summary of the method: (§4)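 Cryopreserved primary hepatocytes in suspension (CD-1 mouse, Sprague-Dawley rat, Beagle dog, human). Compound diluted from 10 mM DMSO stock to 5 μM final. Sampled at 0, 15, 60, 90 and 180 min, protein precipitated with ACN plus internal standard, supernatant analysed by LC−MS. Run in duplicate. 7-ethoxycoumarin as positive control. Hepatocyte-free medium incubations as negative control.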

[26] = tested on: Mus musculus; experiment: Protection against Tsc1-GFAP knockout induced mortality in Balb/c mouse assessed as increase in survival rate administered orally twice a day measured post last dose; format: functional, organism-based
Summary of the method: (§5)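 Tsc1GFAPCKO mice (Tsc1 conditionally inactivated mainly in glia). Oral dosing from P21 at 10, 25, 50 mg/kg qd or 50 mg/kg bid, n = 7–10 per group. Controls were vehicle and a comparator at 10 mg/kg. Body weight tracked. Survival followed from P21 to death or censoring at P90, compared by log-rank test.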

[27] = Toxicity in Tsc1-GFAP knockout Balb/c mouse assessed as survival rate administered orally once a day measured post last dose; conditions: in vivo, po, dose 50-100 mg/kg; summary of the method: as §5
[28] = Metabolic stability in human hepatocytes assessed as parent compound remaining at 5 uM incubated for 3 hrs by LC-MS analysis; format: ADME, cell-based, Hepatocyte; conditions: read-out: Stabilty; summary of the method: as §4
[29] = Metabolic stability in Sprague-Dawley rat hepatocytes assessed as parent compound remaining at 5 uM incubated for 3 hrs by LC-MS analysis; format: ADME, cell-based, Hepatocyte; conditions: read-out: Stabilty; summary of the method: as §4
[30] = Toxicity in Tsc1-GFAP knockout Balb/c mouse assessed as change in body weight at 50 to 100 mg/kg, po; format: organism-based; conditions: in vivo, dose 50-100 mg/kg
[31] = Metabolic stability in Beagle dog hepatocytes assessed as parent compound remaining at 5 uM incubated for 3 hrs by LC-MS analysis; format: ADME, cell-based, Canis lupus familiaris, Hepatocyte; conditions: read-out: Stabilty; summary of the method: as §4

- half-life [1]: 342 min
- half-life [4]: 390 min
- CL/F [5]: 4.6 mL/min/kg
- Tmax [6]: 2 h
- Cmax [8]: 3940 ng/mL
- Cmax [9]: 43 ng/mL
- Cmax [10]: 3460 ng/mL
- half-life [11]: 948 min
- AUC(0-t) at 8 h [12]: 804 ng·h/mL
- AUC at 96 h [13]: 42300 ng·h/mL
- Cmax [14]: 57 ng/mL
- Tmax [15]: 30 min
- Tmax [16]: 24 h
- CL/F [17]: 3.75 mL/min/kg
- Tmax [18]: 4 h
- AUC at 96 h [21]: 640 ng·h/mL
- AUC(0-t) at 8 h [22]: 33600 ng·h/mL
Compound: CO[C@H]1C[C@@H]2CC[C@@H](C)[C@@](O)(O2)C(=O)C(=O)N2CCCC[C@H]2C(=O)O[C@H]([C@H](C)C[C@@H]2CC[C@@H](OCCO)[C@H](OC)C2)CC(=O)[C@H](C)/C=C(\C)[C@@H](O)[C@@H](OC)C(=O)[C@H](C)C[C@H](C)/C=C/C=C/C=C/1C [EVEROLIMUS]
- inhibition [2]: inactive
- inhibition [3]: inactive
- inhibition [7]: inactive
- Activity [19]: Active
- Activity [20]: Non-Toxic

Compound: Nc1cc(C(F)F)c(-c2nc(N3C4CCC3COC4)nc(N3C4CCC3COC4)n2)cn1
- MTD at 504 h [23]: 150 mg/kg
- Activity [24]: Active
- remaining at 3 h, 5 µM [25]: > 59.9%
- Activity [26]: Dose-dependent effect
- Activity [27]: Dose-dependent effect
- remaining at 3 h, 5 µM [28]: 27.8%
- remaining at 3 h, 5 µM [29]: > 59.9%
- Activity [30]: Non-Toxic
- remaining at 3 h, 5 µM [31]: > 59.9%

Reference: ChEMBL document CHEMBL4715860 (J Med Chem, 2020)
